Laboratory results published in ChEMBL document CHEMBL3259713, “Dissecting the structure of thiopeptides: assessment of thiazoline and tail moieties of baringolin and antibacterial activity optimization” (J Med Chem, 2014).
In brackets after ≈: the same amount, converted by molar mass. Square brackets hold non-standard residues; d marks the D form. Peptide text beside a SMILES is read from it. * marks the point of attachment. Dha = C=C(N)C(=O)O; X1 = O=C(c1cscn1)*

Tests used:
[1] = tested on: Bacillus subtilis; experiment: Antibacterial activity against Bacillus subtilis ATCC 6633 assessed as growth inhibition after 24 hrs by CLSI M7-A9 broth microdilution method; type: functional; conditions: ATCC 6633, 24 h
Method in brief: (§1)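 Isolates from frozen stocks subcultured at least twice on sheep blood agar and grown 24 h before testing. Inoculum made by direct suspension in saline to 0.5 McFarland turbidity. MIC determined by broth microdilution in Mueller-Hinton broth following CLSI M7-A9, incubated at 35 °C for 24 h.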

[2] = tested on: Staphylococcus aureus; experiment: Antibacterial activity against Staphylococcus aureus assessed as growth inhibition after 24 hrs by CLSI M7-A9 broth microdilution method; type: functional; method in brief: as §1
[3] = tested on: Cutibacterium acnes; experiment: Antibacterial activity against Propionibacterium acnes assessed as growth inhibition after 24 hrs by CLSI M11-A8 broth microdilution method; type: functional
Method in brief: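 This anaerobe was subcultured at least twice from frozen stock on supplemented Brucella agar and grown 48 h before testing. Inoculum was a direct saline suspension at 0.5 McFarland. MIC was by microdilution in Brucella broth with hemin (5 μg/mL), vitamin K1 and 5% lysed horse blood per CLSI M11-A8, 35 °C for 24 h under anaerobic conditions.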

[4] = tested on: Micrococcus luteus; experiment: Antibacterial activity against Micrococcus luteus ATCC 9341 assessed as growth inhibition after 24 hrs by CLSI M7-A9 broth microdilution method; type: functional; conditions: ATCC 9341, 24 h; method in brief: as §1
[5] = Solubility of the compound in 0.1 M phosphate buffer after 48 hrs by spectrophotometer analysis; type: physicochemical
Method in brief: (§2)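 About 1 mg of solid was combined with a known volume of solvent so that the solution was saturated. It was vortexed 1 min, shaken 48 h and centrifuged at 10000 rpm for 3 min. Dissolved compound in the supernatant was measured by absorbance at 304 nm.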

[6] = Solubility of the compound in water after 48 hrs by spectrophotometer analysis; type: physicochemical; method in brief: as §2

MIC [1]	MIC [2]	MIC [3]	MIC [4]	solubility at 48 h [5]	solubility at 48 h [6]	SMILES
0.25 µg/mL (≈ 0.165 µM)	0.25 µg/mL (≈ 0.165 µM)	0.125 µg/mL (≈ 0.0825 µM)	0.5 µg/mL (≈ 0.33 µM)	–	–	C=C(NC(=O)C(=C)NC(=O)[C@@H]1CCCN1C(=O)[C@H](C)NC(=O)C(=C)NC(=O)c1csc(-c2ccc3c(n2)-c2csc(n2)-c2csc(n2)[C@@H]2CCCN2C(=O)[C@H](Cc2ccc(O)cc2)NC(=O)[C@H]2CSC(=N2)[C@H](Cc2ccccc2)NC(=O)c2csc(n2)[C@H](CC(N)=O)NC(=O)c2nc-3oc2C)n1)C(N)=O
> 8 µg/mL	> 8 µg/mL	4 µg/mL (≈ 3.43 µM)	2 µg/mL (≈ 1.71 µM)	–	–	CCOC(=O)c1csc(-c2ccc3c(n2)-c2csc(n2)-c2csc(n2)[C@@H]2CCCN2C(=O)[C@H](Cc2ccc(O)cc2)NC(=O)c2csc(n2)[C@H](Cc2ccccc2)NC(=O)c2csc(n2)[C@H](CC(N)=O)NC(=O)c2nc-3oc2C)n1
8 µg/mL (≈ 6.84 µM)	> 8 µg/mL	4 µg/mL (≈ 3.42 µM)	4 µg/mL (≈ 3.42 µM)	–	–	CCOC(=O)c1csc(-c2ccc3c(n2)-c2csc(n2)-c2csc(n2)[C@@H]2CCCN2C(=O)[C@H](Cc2ccc(O)cc2)NC(=O)C2CSC(=N2)[C@H](Cc2ccccc2)NC(=O)c2csc(n2)[C@H](CC(N)=O)NC(=O)c2nc-3oc2C)n1 (stereo partly drawn)
8 µg/mL (≈ 7.02 µM)	2 µg/mL (≈ 1.76 µM)	2 µg/mL (≈ 1.76 µM)	> 8 µg/mL	23 µg/mL (≈ 20.2 µM)	–	Cc1oc2nc1C(=O)N[C@@H](CC(N)=O)c1nc(cs1)C(=O)N[C@@H](Cc1ccccc1)c1nc(cs1)C(=O)N[C@@H](Cc1ccc(O)cc1)C(=O)N1CCC[C@H]1c1nc(cs1)-c1nc(cs1)-c1nc(-c3nc(C(=O)O)cs3)ccc1-2
8 µg/mL (≈ 7.03 µM)	1 µg/mL (≈ 0.878 µM)	8 µg/mL (≈ 7.03 µM)	> 8 µg/mL	7 µg/mL (≈ 6.15 µM)	–	Cc1oc2nc1C(=O)N[C@@H](CC(N)=O)c1nc(cs1)C(=O)N[C@@H](Cc1ccccc1)c1nc(cs1)C(=O)N[C@@H](Cc1ccc(O)cc1)C(=O)N1CCC[C@H]1c1nc(cs1)-c1nc(cs1)-c1nc(-c3nc(C(N)=O)cs3)ccc1-2
0.03 µg/mL (≈ 0.0237 µM)	0.03 µg/mL (≈ 0.0237 µM)	0.06 µg/mL (≈ 0.0474 µM)	0.5 µg/mL (≈ 0.395 µM)	18 µg/mL (≈ 14.2 µM)	–	Cc1oc2nc1C(=O)N[C@@H](CC(N)=O)c1nc(cs1)C(=O)N[C@@H](Cc1ccccc1)c1nc(cs1)C(=O)N[C@@H](Cc1ccc(O)cc1)C(=O)N1CCC[C@H]1c1nc(cs1)-c1nc(cs1)-c1nc(-c3nc(C(=O)N[C@H]4CC[C@H](C(=O)O)CC4)cs3)ccc1-2
8 µg/mL (≈ 5.82 µM)	0.5 µg/mL (≈ 0.363 µM)	4 µg/mL (≈ 2.91 µM)	2 µg/mL (≈ 1.45 µM)	–	–	C=C(NC(=O)c1csc(-c2ccc3c(n2)-c2csc(n2)-c2csc(n2)[C@@H]2CCCN2C(=O)[C@H](Cc2ccc(O)cc2)NC(=O)c2csc(n2)[C@H](Cc2ccccc2)NC(=O)c2csc(n2)[C@H](CC(N)=O)NC(=O)c2nc-3oc2C)n1)C(=O)N[C@@H](C)C(=O)N1CCC[C@H]1C(N)=O
0.25 µg/mL (≈ 0.181 µM)	0.25 µg/mL (≈ 0.181 µM)	0.125 µg/mL (≈ 0.0907 µM)	0.5 µg/mL (≈ 0.363 µM)	–	–	C=C(NC(=O)c1csc(-c2ccc3c(n2)-c2csc(n2)-c2csc(n2)[C@@H]2CCCN2C(=O)[C@H](Cc2ccc(O)cc2)NC(=O)C2CSC(=N2)[C@H](Cc2ccccc2)NC(=O)c2csc(n2)[C@H](CC(N)=O)NC(=O)c2nc-3oc2C)n1)C(=O)N[C@@H](C)C(=O)N1CCC[C@H]1C(N)=O (stereo partly drawn)
0.5 µg/mL (≈ 0.346 µM)	0.5 µg/mL (≈ 0.346 µM)	8 µg/mL (≈ 5.54 µM)	2 µg/mL (≈ 1.38 µM)	–	–	C=C(NC(=O)[C@@H]1CCCN1C(=O)[C@H](C)NC(=O)C(=C)NC(=O)c1csc(-c2ccc3c(n2)-c2csc(n2)-c2csc(n2)[C@@H]2CCCN2C(=O)[C@H](Cc2ccc(O)cc2)NC(=O)c2csc(n2)[C@H](Cc2ccccc2)NC(=O)c2csc(n2)[C@H](CC(N)=O)NC(=O)c2nc-3oc2C)n1)C(N)=O
0.5 µg/mL (≈ 0.346 µM)	0.5 µg/mL (≈ 0.346 µM)	0.5 µg/mL (≈ 0.346 µM)	1 µg/mL (≈ 0.691 µM)	–	–	C=C(NC(=O)[C@@H]1CCCN1C(=O)[C@H](C)NC(=O)C(=C)NC(=O)c1csc(-c2ccc3c(n2)-c2csc(n2)-c2csc(n2)[C@@H]2CCCN2C(=O)[C@H](Cc2ccc(O)cc2)NC(=O)C2CSC(=N2)[C@H](Cc2ccccc2)NC(=O)c2csc(n2)[C@H](CC(N)=O)NC(=O)c2nc-3oc2C)n1)C(N)=O (stereo partly drawn)
1 µg/mL (≈ 0.661 µM)	0.5 µg/mL (≈ 0.33 µM)	8 µg/mL (≈ 5.28 µM)	2 µg/mL (≈ 1.32 µM)	–	–	C=C(NC(=O)C(=C)NC(=O)[C@@H]1CCCN1C(=O)[C@H](C)NC(=O)C(=C)NC(=O)c1csc(-c2ccc3c(n2)-c2csc(n2)-c2csc(n2)[C@@H]2CCCN2C(=O)[C@H](Cc2ccc(O)cc2)NC(=O)c2csc(n2)[C@H](Cc2ccccc2)NC(=O)c2csc(n2)[C@H](CC(N)=O)NC(=O)c2nc-3oc2C)n1)C(N)=O
> 8 µg/mL	> 8 µg/mL	8 µg/mL (≈ 15.9 µM)	2 µg/mL (≈ 3.97 µM)	6650 µg/mL (≈ 13200 µM)	4660 µg/mL (≈ 9260 µM)	C=C(NC(=O)C(=C)NC(=O)[C@@H]1CCCN1C(=O)[C@H](C)NC(=O)C(=C)NC(=O)c1cscn1)C(N)=O (X1-[Dha]AP[Dha][Dha]-NH2)
